Tests used:
Rattus norvegicus [1] = experiment: Anticoagulant activity in Wistar rats in vivo assessed as prothrombin time
Plasma [2] = experiment: Anticoagulant activity in Wistar albino rat plasma assessed as prothrombin time at 0.5 mg/kg, ip; assay type: functional; settings: route intraperitoneal
Method in brief: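 Adult Wistar rats (2.5 months, 220–250 g), three per compound and control, were given a single i.p. dose of 0.1 or 0.5 mg/kg in ethanol solution and sacrificed 24 h later. Plasma prothrombin time was measured by Quick method and reported in seconds and as INR, from at least three measurements.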

Plasma [3] = experiment: Anticoagulant activity in Wistar albino rat plasma assessed as prothrombin time at 0.1 mg/kg, ip; assay type: functional; settings: route intraperitoneal
Method in brief: (§1)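 Adult Wistar rats (2.5 months, 220–250 g), three per compound and control, were given a single i.p. dose of 0.1 or 0.5 mg/kg in ethanol solution and sacrificed 24 h later. […] Plasma prothrombin time was measured by Quick method and reported in seconds and as INR, from at least three measurements.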

Rattus norvegicus [4] = experiment: Hepatotoxicity in Wistar albino rat assessed as change in serum albumin level at 0.5 mg/kg, ip measured after 24 hrs; assay type: toxicity, organism-based; set-up: dose 0.5 mg/kg, route intraperitoneal; settings: in vivo
Rattus norvegicus [5] = experiment: Hepatotoxicity in Wistar albino rat assessed as change in serum iron level at 0.5 mg/kg, ip measured after 24 hrs; assay type: toxicity, organism-based; set-up: dose 0.5 mg/kg, route intraperitoneal; settings: in vivo
Plasma [6] = experiment: Anticoagulant activity in human plasma assessed as prothrombin time at 1 mg/ml; assay type: functional
Method in brief: (§2)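 Frozen human plasma (blood type A+) was used. Compounds were prepared at 1 mg/mL in a vehicle of 96% EtOH, 0.9% NaCl, 20% glycerol and phosphate buffer pH 7. Prothrombin time was measured by Quick method and reported in seconds and as INR, with SD from at least three measurements.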

Rattus norvegicus [7] = experiment: Hepatotoxicity in Wistar albino rat assessed as change in serum gamma-GT level at 0.5 mg/kg, ip measured after 24 hrs; assay type: toxicity, organism-based; set-up: dose 0.5 mg/kg, route intraperitoneal; settings: in vivo
Rattus norvegicus [8] = experiment: Hepatotoxicity in Wistar albino rat assessed as change in serum ALP level at 0.5 mg/kg, ip measured after 24 hrs; assay type: toxicity, organism-based; set-up: dose 0.5 mg/kg, route intraperitoneal; settings: in vivo
Plasma [9] = experiment: Anticoagulant activity in Wistar albino rat plasma assessed as international normalized ratio at 0.5 mg/kg, ip; assay type: functional; settings: route intraperitoneal
Method in brief: as §1

Rattus norvegicus [10] = experiment: Hepatotoxicity in Wistar albino rat assessed as change in serum AST level at 0.5 mg/kg, ip measured after 24 hrs; assay type: toxicity, organism-based; set-up: dose 0.5 mg/kg, route intraperitoneal; settings: in vivo
Plasma [11] = experiment: Anticoagulant activity in Wistar albino rat plasma assessed as fibrin time; assay type: functional
Method in brief: (§3)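 Adult albino Wistar rats (2.5 months old, 220–250 g), three per compound and control. […] Fibrin time and fibrinogen were determined on plasma. Fibrinogen was quantified by biuret method at 540 nm. At least three measurements, reported with standard deviation.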

Rattus norvegicus [12] = experiment: Hepatotoxicity in Wistar albino rat assessed as change in serum ALT level at 0.5 mg/kg, ip measured after 24 hrs; assay type: toxicity, organism-based; set-up: dose 0.5 mg/kg, route intraperitoneal; settings: in vivo
Rattus norvegicus [13] = experiment: Hepatotoxicity in Wistar albino rat assessed as change in serum protein level at 0.5 mg/kg, ip measured after 24 hrs; assay type: toxicity, organism-based; set-up: dose 0.5 mg/kg, route intraperitoneal; settings: in vivo
Plasma [14] = experiment: Anticoagulant activity in human plasma assessed as international normalized ratio at 1 mg/ml; assay type: functional
Method in brief: as §2

Plasma [15] = experiment: Anticoagulant activity in Wistar albino rat plasma assessed as fibrinogen level; assay type: functional
Method in brief: as §3

Rattus norvegicus [16] = experiment: Hepatotoxicity in Wistar albino rat assessed as change in serum bilirubin level at 0.5 mg/kg, ip measured after 24 hrs; assay type: toxicity, organism-based; set-up: dose 0.5 mg/kg, route intraperitoneal; settings: in vivo
Plasma [17] = experiment: Anticoagulant activity in Wistar albino rat plasma assessed as international normalized ratio at 0.1 mg/kg, ip; assay type: functional; settings: route intraperitoneal
Method in brief: as §1

IC50 (Rattus norvegicus [1]) | Compound | PT (Plasma [2]) | PT (Plasma [3]) | Activity (Rattus norvegicus [4]) | Activity (Rattus norvegicus [5]) | PT (Plasma [6]) | Activity (Rattus norvegicus [7]) | Activity (Rattus norvegicus [8]) | Ratio (Plasma [9]) | Activity (Rattus norvegicus [10]) | Time (Plasma [11]) | Activity (Rattus norvegicus [12]) | Activity (Rattus norvegicus [13]) | Ratio (Plasma [14]) | Activity (Plasma [15]) | Activity (Rattus norvegicus [16]) | Ratio (Plasma [17])
1150 µM | COC(=O)/C(C(C)=O)=C(/C)c1c(O)c2ccccc2oc1=O | 9.8 s | 9.3 s | 38.9 g/L | 23.9 µmol/L | 19 s | 2.8 U/L | 285 U/L | 0.94 | 236.9 U/L | 40.7 s | 65.5 U/L | 66.4 g/L | 1.8 | 1.6 g/L | 1.7 µmol/L | 0.92
1700 µM | CC(=O)c1c(O)c2ccccc2oc1=O | 9.5 s | 9.1 s | 31.9 g/L | 26.1 µmol/L | 14 s | 3.8 U/L | 200 U/L | 0.9 | 160.5 U/L | 44.9 s | 34.8 U/L | 63.8 g/L | 1.25 | 2.5 g/L | 1.7 µmol/L | 0.9
2340 µM | O=c1oc2ccccc2c(O)c1-c1csc(Nc2ccc([N+](=O)[O-])cc2)n1 | 9.1 s | 8.1 s | 37.2 g/L | 14.8 µmol/L | 25 s | 3.8 U/L | 204 U/L | 0.68 | 264.4 U/L | 33.7 s | 68.7 U/L | 63 g/L | 2.44 | 1.8 g/L | 1.7 µmol/L | 0.65
5370 µM | Cc1ccccc1Nc1nc(-c2c(O)c3ccccc3oc2=O)cs1 | 8.1 s | 8.1 s | 36.3 g/L | 29.2 µmol/L | 18.1 s | 3.6 U/L | 318 U/L | 0.68 | 263.4 U/L | 28.7 s | 59.5 U/L | 69.2 g/L | 1.7 | 2.1 g/L | 1.8 µmol/L | 0.68
589 µM | O=c1oc2ccccc2c(O)c1-c1csc(Nc2cccc3ccccc23)n1 | 9.7 s | 9.2 s | 41.3 g/L | 24.6 µmol/L | 27.5 s | 4.3 U/L | 210 U/L | 0.94 | 345.3 U/L | 33.2 s | 85 U/L | 72.8 g/L | 2.7 | 1.9 g/L | 2 µmol/L | 0.94
933 µM | O=C(O)CCCCNc1nc(-c2c(O)c3ccccc3oc2=O)cs1 | 10 s | 8 s | 35.4 g/L | 27.4 µmol/L | 22 s | 3.5 U/L | 246 U/L | 0.67 | 231.5 U/L | 23.9 s | 52.6 U/L | 71.5 g/L | 2.1 | 2.5 g/L | 1.2 µmol/L | 0.64

Reference: ChEMBL document CHEMBL2046403, “Biochemical and pharmacological evaluation of 4-hydroxychromen-2-ones bearing polar C-3 substituents as anticoagulants” (Eur J Med Chem, 2012)
